Shown are actives, neighbours in structure and some others; about 1.8% of the full set was active somewhere.
Jurkat NFkB inh = inhibitors of the PMA/ionomycin-induced NF-kB reporter in Jurkat cells. inhibition, % at 4 µM. AID 435003. PMA/ionomycin-induced NF-kB luciferase reporter, luminescence. 0.53% of 330,000 active; in the data active = inhibition above about 50%
iPSC survival up = enhancers of human iPSC single-cell survival | survival enhancement, % at 20 µM | hiPSC single-cell survival, ATPlite luminescence; 100% = ROCK inhibitor wells, 0% = DMSO | 0.044% of 360,000 active | AID 602274; in the data active = survival enhancement above about 18%;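 also: cells exposed to compounds for 16 hours before the ATP read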
697 NFkB inh = lowers PMA/ionomycin-induced NF-kB signal in 697 B cells. 697 B-cell NF-kB luciferase reporter, 16 h. AID 435022. inhibition, % at 4 µM. 0.33% of 330,000 active; in the data active = inhibition above about 35%
Hep lipid drop = modulators of hepatic lipid droplet formation; AML12 mouse hepatocytes, oleate lipid droplets, BODIPY imaging; inhibition, % at 6.5 µM; 0.4% of 240,000 active;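 active = lipid droplet intensity inhibited by at least 50%, with more than 500 cells counted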
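Material – mouse AML12 hepatocyte cell line, fixed after treatment · Compound dosing – one dose, 6.5 µM compound · Times – compound with oleate, overnight · Measured by – Image-based BODIPY and DAPI two-channel analysis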
H9c2 TAG inh = reduces triacylglycerol accumulation in H9c2 cells | 0.66% of 230,000 active | Nile Red lipid (TAG) fluorescence; cells loaded with 200 µM oleic acid | inhibition, % at 12.5 µM;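 active = pattern-corrected inhibition of lipid staining of at least 50% with the nuclear-stain viability signal not falling by more than 50%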
Gli-Sufu antag = blocks Gli-Sufu signaling in a luciferase reporter; 0.74% of 340,000 active; Sufu-KO-LIGHT fibroblasts, Gli luciferase reporter luminescence; inhibition, % at 5 µM;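 active = inhibition above about 55%, limit read from the data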
Gli-Sufu confirm = Gli-SUFU antagonism confirmation, single concentration. shares compounds with Gli-Sufu antag. Sufu-KO-LIGHT cells, Gli luciferase reporter, luminescence. inhibition, % at 5 µM. 40% of 2,500 active;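 active = mean inhibition at 5 µM reaching about 45%, limit read from the data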
SufuKO cytotox = cytotoxicity counter-screen for Gli-SUFU antagonists; shares compounds with Gli-Sufu antag; Sufu-KO-LIGHT cells cytotoxicity, ATP luminescence; cytotoxicity, % at 5 µM; 32% of 2,500 active; AID 651994;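 active = mean cytotoxicity at 5 µM above about 25%, limit read from the data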;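 also: cells exposed to compound overnight for roughly 16 to 18 hours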
Wnt3a counter = inhibits Wnt3a reporter, counter-screen for Gli-SUFU antagonists | 20% of 2,500 active | shares compounds with Gli-Sufu antag | Wnt-LIGHT cells, Wnt3a-driven luciferase reporter, luminescence | inhibition, % at 6.25 µM;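 active = mean inhibition above about 25%, limit read from the data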
A number is an active result.

`Cc1ccc(C(=O)N2CCN(c3ncc(C(F)(F)F)cc3Cl)CC2)s1` gave Jurkat NFkB inh inactive, iPSC survival up inactive, 697 NFkB inh inactive, Hep lipid drop inactive, H9c2 TAG inh inactive, Gli-Sufu antag 58, Gli-Sufu confirm inactive, SufuKO cytotox inactive and Wnt3a counter inactive.
Screening O=C(NCCCN1CCOCC1)c1ccccc1 returned Jurkat NFkB inh inactive, iPSC survival up inactive, 697 NFkB inh inactive, Hep lipid drop inactive, H9c2 TAG inh inactive, Gli-Sufu antag 61, Gli-Sufu confirm inactive, SufuKO cytotox inactive and Wnt3a counter inactive.
Nc1nc2nccc(-c3cccnc3)n2n1 was read as Jurkat NFkB inh inactive, iPSC survival up inactive, 697 NFkB inh inactive, H9c2 TAG inh inactive, Gli-Sufu antag 95, Gli-Sufu confirm inactive, SufuKO cytotox inactive and Wnt3a counter inactive.
Screening COC(=O)C1C/C(=N\NS(=O)(=O)c2ccc(C)cc2)c2ccsc2C1 (stereo not drawn) returned Jurkat NFkB inh inactive, iPSC survival up inactive, 697 NFkB inh inactive, Hep lipid drop inactive and Gli-Sufu antag inactive.
Screening Cc1ccc(C(=O)O)cc1NC(=O)Nc1ccc2c(c1)OCO2 returned Jurkat NFkB inh inactive, iPSC survival up inactive, 697 NFkB inh inactive, Hep lipid drop inactive, H9c2 TAG inh inactive, Gli-Sufu antag 56, Gli-Sufu confirm inactive, SufuKO cytotox inactive and Wnt3a counter inactive.
For Cc1ccc(CS(=O)(=O)c2ccc(C(=O)N3CCCCC3)cc2[N+](=O)[O-])cc1 the results were Jurkat NFkB inh inactive, iPSC survival up inactive, 697 NFkB inh inactive, Hep lipid drop inactive, H9c2 TAG inh inactive and Gli-Sufu antag inactive.
Screening CC(=O)c1ccc(N2CCN(c3ncc(C(F)(F)F)cc3Cl)CC2)cc1 returned Jurkat NFkB inh inactive, iPSC survival up inactive, 697 NFkB inh inactive, Hep lipid drop inactive and Gli-Sufu antag inactive.
C[C@H](CO)N1C[C@H](C)[C@@H](CN(C)S(=O)(=O)c2cn(C)cn2)Oc2ccc(NC(=O)Nc3ccccc3)cc2C1=O was read as Jurkat NFkB inh inactive, iPSC survival up inactive, 697 NFkB inh inactive, H9c2 TAG inh inactive, Gli-Sufu antag 95.6, Gli-Sufu confirm inactive, SufuKO cytotox inactive and Wnt3a counter inactive.
For Cc1nn(CCCC(=O)Nc2nccs2)c(C)c1[N+](=O)[O-] the results were Jurkat NFkB inh inactive, iPSC survival up inactive, 697 NFkB inh inactive, Hep lipid drop inactive, H9c2 TAG inh inactive and Gli-Sufu antag inactive.
CCOc1ccccc1N(C)S(=O)(=O)c1ccc2c(c1)CC(C)N2C(=O)C1CC1 (stereo not drawn) was read as Jurkat NFkB inh inactive, iPSC survival up inactive, 697 NFkB inh inactive, Hep lipid drop inactive, Gli-Sufu antag 60, Gli-Sufu confirm inactive, SufuKO cytotox inactive and Wnt3a counter inactive.
For COc1cc(CN(C)CC2CCCN(CCc3ccccc3F)C2)cc(Cl)c1OC (stereo not drawn) the results were Jurkat NFkB inh inactive, iPSC survival up inactive, 697 NFkB inh inactive, Hep lipid drop inactive, H9c2 TAG inh inactive and Gli-Sufu antag inactive.
`Cc1ccc(O)c(NC(=O)C2=CC(c3cccs3)=NS(=O)(=O)N2C)c1` gave Jurkat NFkB inh inactive, iPSC survival up inactive, 697 NFkB inh inactive, Hep lipid drop inconclusive, H9c2 TAG inh inactive, Gli-Sufu antag 93.9, Gli-Sufu confirm inactive, SufuKO cytotox inactive and Wnt3a counter inactive.
O=C(Nc1nc2cc3c(cc2s1)OCO3)C1CC1 was read as Jurkat NFkB inh inactive, iPSC survival up inactive, 697 NFkB inh inactive, Hep lipid drop inactive, H9c2 TAG inh inactive and Gli-Sufu antag inactive.
For O=CNCCCc1nc2ccccc2n1CCc1ccccc1 the results were Jurkat NFkB inh inactive, iPSC survival up inactive, 697 NFkB inh inactive, Hep lipid drop inactive and Gli-Sufu antag inactive.
O=C(O)c1ccc2c(=O)n3c(nc2c1)/C(=C/c1ccccc1OC(F)F)CC3 was read as Jurkat NFkB inh inactive, iPSC survival up inactive, 697 NFkB inh inactive, Hep lipid drop inactive and Gli-Sufu antag inactive.
Screening Cc1ccc(NS(=O)(=O)c2ccc(-c3ccc(=O)[nH]n3)o2)cc1Cl returned Jurkat NFkB inh inactive, iPSC survival up inactive, 697 NFkB inh inactive, Hep lipid drop inactive, Gli-Sufu antag inactive, Gli-Sufu confirm inactive, SufuKO cytotox inactive and Wnt3a counter inactive.
`O=S(=O)(NCCc1ccccc1)c1ccc(F)cc1` gave Jurkat NFkB inh inactive, iPSC survival up inactive, 697 NFkB inh inactive, Hep lipid drop inactive, Gli-Sufu antag inactive, Gli-Sufu confirm inactive, SufuKO cytotox inactive and Wnt3a counter inactive.
O=C(CC(Cc1ccccc1)C(=O)O)Nc1cccc(C(F)(F)F)c1 (stereo not drawn) was read as Jurkat NFkB inh inactive, iPSC survival up inactive, 697 NFkB inh inactive, Hep lipid drop inactive, Gli-Sufu antag inactive, Gli-Sufu confirm inactive, SufuKO cytotox inactive and Wnt3a counter inactive.
`O=C(Nc1ccc(Br)cc1)c1cccc(-n2cnnn2)c1` gave Jurkat NFkB inh inactive, iPSC survival up inactive, 697 NFkB inh inactive, Hep lipid drop inactive and Gli-Sufu antag inactive.
Screening OC(CN1CCCCCC1)CN(c1ccccc1)c1ccccc1 (stereo not drawn) returned Jurkat NFkB inh inactive, iPSC survival up inactive, 697 NFkB inh inactive, Hep lipid drop inactive, Gli-Sufu antag inactive, Gli-Sufu confirm inactive, SufuKO cytotox inactive and Wnt3a counter inactive.
For Cn1c(N)c(C(=O)COC(=O)CC(NC(=O)c2ccccc2Cl)c2ccccc2)c(=O)n(C)c1=O (stereo not drawn) the results were Jurkat NFkB inh inactive, iPSC survival up inactive, 697 NFkB inh inactive, Hep lipid drop inactive and Gli-Sufu antag inactive.
Screening CC(C)(C)Nc1nc2cc([N+](=O)[O-])ccc2o1 returned Jurkat NFkB inh inactive, iPSC survival up inactive, 697 NFkB inh inactive, Hep lipid drop inactive, H9c2 TAG inh inactive and Gli-Sufu antag inactive.
For Cc1ccc(C(C)C)c(OCCn2c(=O)oc3ccccc32)c1 the results were Jurkat NFkB inh inactive, iPSC survival up inactive, 697 NFkB inh inactive, Hep lipid drop inactive, H9c2 TAG inh inactive, Gli-Sufu antag 95.5, Gli-Sufu confirm inactive, SufuKO cytotox inactive and Wnt3a counter inactive.
For CN(C[C@@H](Cc1cccc2ccccc12)N(C[C@H](Cc1ccccc1)N(CCc1ccccc1)N=O)N=O)N=O the results were Jurkat NFkB inh inactive, iPSC survival up inactive, 697 NFkB inh inactive, Hep lipid drop inactive, H9c2 TAG inh inactive, Gli-Sufu antag 60, Gli-Sufu confirm inactive, SufuKO cytotox inactive and Wnt3a counter inactive.
For Cc1ccn2c(=O)nc(SCC(=O)c3ccccc3)nc2c1 the results were Jurkat NFkB inh inactive, iPSC survival up inactive, 697 NFkB inh inactive, H9c2 TAG inh inactive and Gli-Sufu antag inactive.

Assay outcomes (PubChem BioAssay)
